≈ marks a conversion by molar mass, not a printed value.
How the values were obtained:
Type in all cases: functional
[1] = test system: Streptococcus pneumoniae; assay: Antimicrobial activity against tetracycline-susceptible Streptococcus pneumoniae isolate 106 by CLSI dilution method
How it was run: (§1)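 Broth microdilution per CLSI in fresh cation-adjusted Mueller Hinton broth, kept at 4 °C before testing, with defibrinated horse blood added as appropriate. Strains were from ATCC. MIC in µg/mL. Runs were accepted when comparator antibiotics against ATCC quality-control strains fell within recommended ranges.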

[2] = test system: Pseudomonas aeruginosa; assay: Antimicrobial activity against tetracycline-susceptible Pseudomonas aeruginosa isolate 111 by CLSI dilution method; how it was run: as §1
[3] = test system: Enterobacter cloacae; assay: Antimicrobial activity against tetracycline-susceptible Enterobacter cloacae isolate 108 by CLSI dilution method; how it was run: as §1
[4] = test system: Staphylococcus aureus; assay: Antimicrobial activity against tetracycline-susceptible Staphylococcus aureus isolate 101 by CLSI dilution method
[5] = test system: Staphylococcus aureus; assay: Antimicrobial activity against methicillin-, tetracycline-resistant Staphylococcus aureus isolate 161 harboring tetM gene by CLSI dilution method
[6] = test system: Klebsiella pneumoniae; assay: Antimicrobial activity against tetracycline-resistant Klebsiella pneumoniae isolate 153 harboring tetA gene by CLSI dilution method
[7] = test system: Klebsiella pneumoniae; assay: Antimicrobial activity against tetracycline-susceptible Klebsiella pneumoniae isolate 109 by CLSI dilution method; how it was run: as §1
[8] = test system: Escherichia coli; assay: Antimicrobial activity against tetracycline-susceptible Escherichia coli isolate 107 by CLSI dilution method; how it was run: as §1
[9] = test system: Acinetobacter baumannii; assay: Antimicrobial activity against tetracycline-susceptible Acinetobacter baumannii isolate 110 by CLSI dilution method; how it was run: as §1
[10] = test system: Enterococcus faecalis; assay: Antimicrobial activity against tetracycline-susceptible Enterococcus faecalis isolate 103 by CLSI dilution method; how it was run: as §1
[11] = test system: Staphylococcus aureus; assay: Antimicrobial activity against tetracycline-resistant Staphylococcus aureus isolate 158 harboring tetK gene by CLSI dilution method
[12] = test system: Enterococcus faecalis; assay: Antimicrobial activity against tetracycline-resistant Enterococcus faecalis isolate 159 harboring […] gene by CLSI dilution method
[13] = test system: Streptococcus pneumoniae; assay: Antimicrobial activity against tetracycline-resistant Streptococcus pneumoniae isolate 160 harboring tetM gene by CLSI dilution method
[14] = test system: Escherichia coli; assay: Antimicrobial activity against tetracycline-resistant Escherichia coli isolate 155 harboring tetA gene by CLSI dilution method

Compound	MIC [1] [µg/mL]	MIC [2] [µg/mL]	MIC [3] [µg/mL]	MIC [4] [µg/mL]	MIC [5] [µg/mL]	MIC [6] [µg/mL]	MIC [7] [µg/mL]	MIC [8] [µg/mL]	MIC [9] [µg/mL]	MIC [10] [µg/mL]	MIC [11] [µg/mL]	MIC [12] [µg/mL]	MIC [13] [µg/mL]	MIC [14] [µg/mL]
CN(C)[C@@H]1C(O)=C(C(N)=O)C(=O)[C@@]2(O)C(O)=C3C(=O)c4c(cc5ccc(CN6CCCCC6)cc5c4O)C[C@H]3C[C@@H]12	0.125 (≈ 0.223 µM)	> 32	8 (≈ 14.2 µM)	0.5 (≈ 0.89 µM)	2 (≈ 3.56 µM)	8 (≈ 14.2 µM)	8 (≈ 14.2 µM)	2 (≈ 3.56 µM)	1 (≈ 1.78 µM)	0.5 (≈ 0.89 µM)	0.5 (≈ 0.89 µM)	2 (≈ 3.56 µM)	0.25 (≈ 0.445 µM)	–
CNCc1ccc2cc3c(c(O)c2c1)C(=O)C1=C(O)[C@]2(O)C(=O)C(C(N)=O)=C(O)[C@@H](N(C)C)[C@@H]2C[C@@H]1C3	0.0625 (≈ 0.123 µM)	16 (≈ 31.5 µM)	2 (≈ 3.94 µM)	0.5 (≈ 0.985 µM)	4 (≈ 7.88 µM)	8 (≈ 15.8 µM)	4 (≈ 7.88 µM)	1 (≈ 1.97 µM)	4 (≈ 7.88 µM)	0.5 (≈ 0.985 µM)	1 (≈ 1.97 µM)	4 (≈ 7.88 µM)	1 (≈ 1.97 µM)	16 (≈ 31.5 µM)
CCCNCc1ccc2cc3c(c(O)c2c1)C(=O)C1=C(O)[C@]2(O)C(=O)C(C(N)=O)=C(O)[C@@H](N(C)C)[C@@H]2C[C@@H]1C3	0.0156 (≈ 0.0291 µM)	32 (≈ 59.7 µM)	2 (≈ 3.73 µM)	0.5 (≈ 0.934 µM)	2 (≈ 3.73 µM)	4 (≈ 7.47 µM)	2 (≈ 3.73 µM)	1 (≈ 1.87 µM)	1 (≈ 1.87 µM)	0.5 (≈ 0.934 µM)	0.25 (≈ 0.467 µM)	4 (≈ 7.47 µM)	0.25 (≈ 0.467 µM)	4 (≈ 7.47 µM)
COc1c2c(c(O)c3cc(CN4CCCC4)ccc13)C(=O)C1=C(O)[C@]3(O)C(=O)C(C(N)=O)=C(O)[C@@H](N(C)C)[C@@H]3C[C@@H]1C2	0.0156 (≈ 0.027 µM)	16 (≈ 27.7 µM)	4 (≈ 6.92 µM)	0.25 (≈ 0.433 µM)	2 (≈ 3.46 µM)	8 (≈ 13.8 µM)	4 (≈ 6.92 µM)	1 (≈ 1.73 µM)	1 (≈ 1.73 µM)	0.25 (≈ 0.433 µM)	0.125 (≈ 0.216 µM)	4 (≈ 6.92 µM)	0.25 (≈ 0.433 µM)	8 (≈ 13.8 µM)
CN(C)c1c2c(c(O)c3cc(CN4CCC4)ccc13)C(=O)C1=C(O)[C@]3(O)C(=O)C(C(N)=O)=C(O)[C@@H](N(C)C)[C@@H]3C[C@@H]1C2	< 0.0156	32 (≈ 55.5 µM)	8 (≈ 13.9 µM)	1 (≈ 1.73 µM)	2 (≈ 3.47 µM)	16 (≈ 27.7 µM)	4 (≈ 6.94 µM)	2 (≈ 3.47 µM)	1 (≈ 1.73 µM)	0.125 (≈ 0.217 µM)	0.0625 (≈ 0.108 µM)	2 (≈ 3.47 µM)	0.125 (≈ 0.217 µM)	–
CN(C)[C@@H]1C(O)=C(C(N)=O)C(=O)[C@@]2(O)C(O)=C3C(=O)c4c(c(Cl)c5ccc(CN6CCC6)cc5c4O)C[C@H]3C[C@@H]12	–	> 32	8 (≈ 14.1 µM)	1 (≈ 1.76 µM)	2 (≈ 3.52 µM)	8 (≈ 14.1 µM)	4 (≈ 7.04 µM)	2 (≈ 3.52 µM)	2 (≈ 3.52 µM)	0.25 (≈ 0.44 µM)	1 (≈ 1.76 µM)	2 (≈ 3.52 µM)	0.5 (≈ 0.88 µM)	16 (≈ 28.2 µM)
COc1cccc2c(O)c3c(cc12)C[C@H]1C[C@H]2[C@H](N(C)C)C(O)=C(C(N)=O)C(=O)[C@@]2(O)C(O)=C1C3=O	2 (≈ 4.04 µM)	> 32	> 32	–	0.5 (≈ 1.01 µM)	> 32	> 32	> 32	32 (≈ 64.7 µM)	0.5 (≈ 1.01 µM)	–	1 (≈ 2.02 µM)	4 (≈ 8.09 µM)	> 32
CN(C)[C@@H]1C(O)=C(C(N)=O)C(=O)[C@@]2(O)C(O)=C3C(=O)c4c(cc5ccc(-c6cccnc6)cc5c4O)C[C@H]3C[C@@H]12	> 32	> 32	> 32	1 (≈ 1.85 µM)	1 (≈ 1.85 µM)	> 32	> 32	> 32	> 32	0.5 (≈ 0.923 µM)	–	0.25 (≈ 0.462 µM)	> 32	> 32
CCCNCc1ccc2c(OC)c3c(c(O)c2c1)C(=O)C1=C(O)[C@]2(O)C(=O)C(C(N)=O)=C(O)[C@@H](N(C)C)[C@@H]2C[C@@H]1C3	0.0156 (≈ 0.0276 µM)	16 (≈ 28.3 µM)	1 (≈ 1.77 µM)	0.25 (≈ 0.442 µM)	2 (≈ 3.54 µM)	–	1 (≈ 1.77 µM)	1 (≈ 1.77 µM)	1 (≈ 1.77 µM)	0.125 (≈ 0.221 µM)	0.0625 (≈ 0.11 µM)	2 (≈ 3.54 µM)	0.125 (≈ 0.221 µM)	8 (≈ 14.1 µM)
CN(C)Cc1ccc2c(N(C)C)c3c(c(O)c2c1)C(=O)C1=C(O)[C@]2(O)C(=O)C(C(N)=O)=C(O)[C@@H](N(C)C)[C@@H]2C[C@@H]1C3	< 0.0156	> 32	32 (≈ 56.7 µM)	0.25 (≈ 0.443 µM)	2 (≈ 3.54 µM)	–	8 (≈ 14.2 µM)	2 (≈ 3.54 µM)	16 (≈ 28.3 µM)	0.25 (≈ 0.443 µM)	0.25 (≈ 0.443 µM)	2 (≈ 3.54 µM)	0.25 (≈ 0.443 µM)	–

Source: ChEMBL document CHEMBL1781932 (J Med Chem, 2011)
